ChEMBL document CHEMBL1955829, “Synthesis and biological evaluation of 4β-sulphonamido and 4β-[(4'-sulphonamido)benzamide]podophyllotoxins as DNA topoisomerase-IIα and apoptosis inducing agents” (2012)
The source made the active and inactive calls. No cut-off for these calls is given here.

Columns and labels:
COLO 205 [1] = test: Induction of apoptosis in human COLO205 cells assessed as increase in caspase 3 activation at 4 uM after 24 hrs by ELISA; type: functional, cell-based
COLO 205 [2] = test: Up-regulation of topoisomerase 2alpha in human COLO205 cells at 4 uM after 24 hrs by Western blotting analysis in presence of HDAC inhibitor, trichostatin A; type: functional, cell-based
In short: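 Colo-205 cells exposed 24 h to test agent plus TSA, each at 4 µM. Western blot of lysates probed for topo-IIα, with β-actin as loading control.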

COLO 205 [3] = test: Cell cycle arrest in human COLO205 cells assessed as accumulation at G2/M phase at 4 uM after 24 hrs by FACS analysis (reference value: 25.92%); type: functional
In short: (§1)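 Colo-205 cells seeded at […] per 60 mm dish and treated 24 h at 4 µM; TSA arm used TSA at 4 µM for 12 h. Cells trypsinised, fixed in ice-cold 70% ethanol 30 min at 4 °C, RNase 1 mg/mL 30 min at 37 °C, then propidium iodide/citrate/Triton stain. DNA content of 20,000 events read by flow cytometry; phase percentages from histograms.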

[4] = target: Serine-protein kinase ATM (Homo sapiens) (UniProt Q13315); test: Induction of ATM activation in human COLO205 cells at 4 uM after 24 hrs by ATM S1981 staining; type: cell-based; details: COLO 205
In short: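 Colo-205 cells on coverslips treated 24 h at 4 µM. Fixed in 4% paraformaldehyde, permeabilised with 0.2% Triton X-100, held in methanol overnight at 4 °C, and blocked with 1% BSA. Stained with anti-phospho-ATM (S1981) or anti-phospho-Chk1 (1:100) for 2 h at room temperature, then FITC anti-rabbit secondary for 1 h; DAPI/PI counterstain and confocal imaging.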

COLO 205 [5] = test: Cell cycle arrest in human COLO205 cells assessed as accumulation at S phase at 4 uM after 24 hrs by FACS analysis in presence of HDAC inhibitor, trichostatin A (reference value: 7.89%); type: functional; in short: as §1
COLO 205 [6] = test: Induction of apoptosis in human COLO205 cells assessed as increase in caspase 3 activation at 4 uM after 24 hrs by Western blotting analysis; type: functional, cell-based
In short: (§2)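 Colo-205 cells treated 24 h at 4 µM and lysed in ice-cold RIPA with protease inhibitors and NaF. Protein measured by Bradford; 50 µg per lane run on 12% SDS-PAGE and transferred to PVDF. Membrane blocked 2 h, primary antibody (topo-IIα/β, p21, p16, pro-caspase-3, NF-kB p65) overnight at 4 °C, HRP secondary 1:2000 for 1 h, chemiluminescence detection; β-actin as loading control. Reduced procaspase-3 taken as caspase-3 activation.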

COLO 205 [7] = test: Induction of apoptosis in human COLO205 cells assessed as down regulation of Bcl-2 at 4 uM after 24 hrs by ELISA; type: functional, cell-based
In short: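 Colo-205 cells treated 24 h at 4 µM, with etoposide and camptothecin as controls. Lysates added to Bcl2-antibody-coated wells, followed by a biotin-conjugated anti-human Bcl2 monoclonal antibody, in a Bcl2 ELISA.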

COLO 205 [8] = test: Cell cycle arrest in human COLO205 cells assessed as accumulation at G0 phase at 4 uM after 24 hrs by FACS analysis in presence of HDAC inhibitor, trichostatin A (reference value: 4.06%); type: functional; in short: as §1
COLO 205 [9] = test: Induction of apoptosis in human COLO205 cells assessed as up-regulation of NF-kappaB at 4 uM after 24 hrs by Western blotting analysis; type: functional, cell-based; in short: as §2
A2780 = test: Growth inhibition of human A2780 cells after 48 hrs by sulforhodamine B assay; type: functional; details: A2780, 48 h
In short: (§3)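 Cells grown in DMEM with 10% FBS and 2 mM L-glutamine, plated at densities set by doubling time, and held 24 h before dosing. Exposure was 48 h to 0.1, 1, 10 and 100 µM in triplicate wells. Cells fixed with cold TCA (final 10%) 60 min at 4 °C and stained with 0.4% SRB 20 min. Bound dye eluted in 10 mM Tris base and read at 540 nm (690 nm reference). GI50 is the concentration giving 50% reduction in net protein gain versus control; values are the mean of three determinations.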

KB = test: Growth inhibition of human KB cells after 48 hrs by sulforhodamine B assay; type: functional; in short: as §3
[10] = target: DNA topoisomerase 2-alpha (Homo sapiens) (UniProt P11388); test: Inhibition of topoisomerase 2alpha in human in COLO205 cells assessed as induction of single-strand DNA breaks at 4 uM after 24 hrs by comet assay; type: cell-based; details: COLO 205
In short: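 Colo-205 cells treated 24 h at 4 µM. Electrophoresis 20 min at 40 V in 0.5% TBE pH 8. Slides stained with SYBR green 30 min and imaged by fluorescence microscopy at 20×.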

COLO 205 [11] = test: Cell cycle arrest in human COLO205 cells assessed as accumulation at G2/M phase at 4 uM after 24 hrs by FACS analysis in presence of HDAC inhibitor, trichostatin A (reference value: 17.41%); type: functional; in short: as §1
MCF7 = test: Growth inhibition of human MCF7 cells after 48 hrs by sulforhodamine B assay; type: functional; details: MCF7, 48 h; in short: as §3
COLO 205 [12] = test: Cell cycle arrest in human COLO205 cells assessed as accumulation at G1 phase at 4 uM after 24 hrs by FACS analysis in presence of HDAC inhibitor, trichostatin A (reference value: 70.57%); type: functional; in short: as §1
COLO 205 [13] = test: Induction of apoptosis in human COLO205 cells assessed as up-regulation of p21 at 4 uM after 24 hrs by Western blotting analysis; type: functional, cell-based; in short: as §2
COLO 205 [14] = test: Induction of apoptosis in human COLO205 cells assessed as up-regulation of p16 at 4 uM after 24 hrs by Western blotting analysis; type: functional, cell-based; in short: as §2
COLO 205 [15] = test: Cytotoxicity against human COLO205 cells at 8 uM after 24 hrs by MTT assay; type: functional, cell-based
In short: (§4)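 Colo-205 cells plated at 10,000 per well, left overnight, then exposed 24 h at 2, 4 or 8 µM. MTT added for 2 h at 37 °C, formazan dissolved in extraction buffer, and optical density read at 570 nm against untreated cells.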

COLO 205 [16] = test: Cytotoxicity against human COLO205 cells at 4 uM after 24 hrs by MTT assay; type: functional, cell-based; in short: as §4
COLO 205 [17] = test: Cell cycle arrest in human COLO205 cells assessed as accumulation at S phase at 4 uM after 24 hrs by FACS analysis (reference value: 8.91%); type: functional; in short: as §1
[18] = target: DNA topoisomerase 2-alpha (Homo sapiens) (UniProt P11388); test: Inhibition of topoisomerase 2alpha using pBR322 DNA as substrate at 50 uM after 30 mins by gel electrophoresis
In short: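 Purified topo-IIα enzyme (4 U/µL) incubated with pBR322 plasmid DNA and compound at 50, 25 or 10 µM final, in fresh buffer containing ATP, KCl, MgCl2, DTT and Tris pH 8.0. Inhibition of DNA processing assessed on the resulting gel.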

A549 = test: Growth inhibition of human A549 cells after 48 hrs by sulforhodamine B assay; type: functional; details: A549, 48 h; in short: as §3
COLO 205 [19] = test: Cytotoxicity against human COLO205 cells at 2 uM after 24 hrs by MTT assay; type: functional, cell-based; in short: as §4
ZR-75-1 = test: Growth inhibition of human ZR-75-1 cells after 48 hrs by sulforhodamine B assay; type: functional; details: ZR-75-1, 48 h; in short: as §3

Chain of DNA topoisomerase 2-alpha (Homo sapiens) (P11388 whole entry): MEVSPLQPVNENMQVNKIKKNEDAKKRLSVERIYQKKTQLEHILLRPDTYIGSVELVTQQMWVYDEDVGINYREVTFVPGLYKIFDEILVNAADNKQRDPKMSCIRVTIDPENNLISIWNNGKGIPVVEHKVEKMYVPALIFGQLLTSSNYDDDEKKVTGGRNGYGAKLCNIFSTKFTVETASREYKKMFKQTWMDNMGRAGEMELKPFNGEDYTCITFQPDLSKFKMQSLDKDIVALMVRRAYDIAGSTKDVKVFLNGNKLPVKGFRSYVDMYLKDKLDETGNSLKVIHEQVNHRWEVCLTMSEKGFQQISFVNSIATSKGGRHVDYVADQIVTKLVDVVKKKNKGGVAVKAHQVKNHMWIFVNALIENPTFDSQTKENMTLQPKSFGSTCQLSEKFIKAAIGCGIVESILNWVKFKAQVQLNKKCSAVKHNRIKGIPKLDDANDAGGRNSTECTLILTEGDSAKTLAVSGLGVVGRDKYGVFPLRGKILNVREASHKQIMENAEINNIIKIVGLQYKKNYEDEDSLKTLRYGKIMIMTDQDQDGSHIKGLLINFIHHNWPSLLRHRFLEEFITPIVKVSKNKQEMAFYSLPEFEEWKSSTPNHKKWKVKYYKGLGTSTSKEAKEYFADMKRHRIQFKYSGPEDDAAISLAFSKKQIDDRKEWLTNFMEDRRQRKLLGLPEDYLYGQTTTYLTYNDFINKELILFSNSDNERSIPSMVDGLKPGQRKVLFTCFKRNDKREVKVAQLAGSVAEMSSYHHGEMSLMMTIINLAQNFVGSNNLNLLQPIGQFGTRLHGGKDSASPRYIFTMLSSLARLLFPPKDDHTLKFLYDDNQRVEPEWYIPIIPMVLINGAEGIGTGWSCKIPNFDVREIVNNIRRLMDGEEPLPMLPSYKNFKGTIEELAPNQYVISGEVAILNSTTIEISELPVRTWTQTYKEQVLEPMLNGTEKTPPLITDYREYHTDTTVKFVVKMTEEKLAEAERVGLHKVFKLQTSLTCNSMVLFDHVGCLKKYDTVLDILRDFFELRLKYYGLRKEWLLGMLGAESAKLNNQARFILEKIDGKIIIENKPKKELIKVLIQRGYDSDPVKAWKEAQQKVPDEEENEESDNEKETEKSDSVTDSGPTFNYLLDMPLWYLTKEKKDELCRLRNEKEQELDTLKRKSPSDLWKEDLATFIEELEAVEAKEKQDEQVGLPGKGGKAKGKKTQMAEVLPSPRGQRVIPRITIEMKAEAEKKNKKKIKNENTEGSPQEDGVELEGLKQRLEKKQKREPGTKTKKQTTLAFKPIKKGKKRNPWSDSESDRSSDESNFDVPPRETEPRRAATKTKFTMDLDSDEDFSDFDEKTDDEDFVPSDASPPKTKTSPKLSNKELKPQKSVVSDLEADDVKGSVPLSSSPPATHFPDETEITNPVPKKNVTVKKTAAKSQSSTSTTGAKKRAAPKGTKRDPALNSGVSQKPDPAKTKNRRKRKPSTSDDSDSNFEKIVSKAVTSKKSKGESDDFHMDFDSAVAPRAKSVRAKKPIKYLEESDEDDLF
Chain of Serine-protein kinase ATM (Homo sapiens) (Q13315 whole entry): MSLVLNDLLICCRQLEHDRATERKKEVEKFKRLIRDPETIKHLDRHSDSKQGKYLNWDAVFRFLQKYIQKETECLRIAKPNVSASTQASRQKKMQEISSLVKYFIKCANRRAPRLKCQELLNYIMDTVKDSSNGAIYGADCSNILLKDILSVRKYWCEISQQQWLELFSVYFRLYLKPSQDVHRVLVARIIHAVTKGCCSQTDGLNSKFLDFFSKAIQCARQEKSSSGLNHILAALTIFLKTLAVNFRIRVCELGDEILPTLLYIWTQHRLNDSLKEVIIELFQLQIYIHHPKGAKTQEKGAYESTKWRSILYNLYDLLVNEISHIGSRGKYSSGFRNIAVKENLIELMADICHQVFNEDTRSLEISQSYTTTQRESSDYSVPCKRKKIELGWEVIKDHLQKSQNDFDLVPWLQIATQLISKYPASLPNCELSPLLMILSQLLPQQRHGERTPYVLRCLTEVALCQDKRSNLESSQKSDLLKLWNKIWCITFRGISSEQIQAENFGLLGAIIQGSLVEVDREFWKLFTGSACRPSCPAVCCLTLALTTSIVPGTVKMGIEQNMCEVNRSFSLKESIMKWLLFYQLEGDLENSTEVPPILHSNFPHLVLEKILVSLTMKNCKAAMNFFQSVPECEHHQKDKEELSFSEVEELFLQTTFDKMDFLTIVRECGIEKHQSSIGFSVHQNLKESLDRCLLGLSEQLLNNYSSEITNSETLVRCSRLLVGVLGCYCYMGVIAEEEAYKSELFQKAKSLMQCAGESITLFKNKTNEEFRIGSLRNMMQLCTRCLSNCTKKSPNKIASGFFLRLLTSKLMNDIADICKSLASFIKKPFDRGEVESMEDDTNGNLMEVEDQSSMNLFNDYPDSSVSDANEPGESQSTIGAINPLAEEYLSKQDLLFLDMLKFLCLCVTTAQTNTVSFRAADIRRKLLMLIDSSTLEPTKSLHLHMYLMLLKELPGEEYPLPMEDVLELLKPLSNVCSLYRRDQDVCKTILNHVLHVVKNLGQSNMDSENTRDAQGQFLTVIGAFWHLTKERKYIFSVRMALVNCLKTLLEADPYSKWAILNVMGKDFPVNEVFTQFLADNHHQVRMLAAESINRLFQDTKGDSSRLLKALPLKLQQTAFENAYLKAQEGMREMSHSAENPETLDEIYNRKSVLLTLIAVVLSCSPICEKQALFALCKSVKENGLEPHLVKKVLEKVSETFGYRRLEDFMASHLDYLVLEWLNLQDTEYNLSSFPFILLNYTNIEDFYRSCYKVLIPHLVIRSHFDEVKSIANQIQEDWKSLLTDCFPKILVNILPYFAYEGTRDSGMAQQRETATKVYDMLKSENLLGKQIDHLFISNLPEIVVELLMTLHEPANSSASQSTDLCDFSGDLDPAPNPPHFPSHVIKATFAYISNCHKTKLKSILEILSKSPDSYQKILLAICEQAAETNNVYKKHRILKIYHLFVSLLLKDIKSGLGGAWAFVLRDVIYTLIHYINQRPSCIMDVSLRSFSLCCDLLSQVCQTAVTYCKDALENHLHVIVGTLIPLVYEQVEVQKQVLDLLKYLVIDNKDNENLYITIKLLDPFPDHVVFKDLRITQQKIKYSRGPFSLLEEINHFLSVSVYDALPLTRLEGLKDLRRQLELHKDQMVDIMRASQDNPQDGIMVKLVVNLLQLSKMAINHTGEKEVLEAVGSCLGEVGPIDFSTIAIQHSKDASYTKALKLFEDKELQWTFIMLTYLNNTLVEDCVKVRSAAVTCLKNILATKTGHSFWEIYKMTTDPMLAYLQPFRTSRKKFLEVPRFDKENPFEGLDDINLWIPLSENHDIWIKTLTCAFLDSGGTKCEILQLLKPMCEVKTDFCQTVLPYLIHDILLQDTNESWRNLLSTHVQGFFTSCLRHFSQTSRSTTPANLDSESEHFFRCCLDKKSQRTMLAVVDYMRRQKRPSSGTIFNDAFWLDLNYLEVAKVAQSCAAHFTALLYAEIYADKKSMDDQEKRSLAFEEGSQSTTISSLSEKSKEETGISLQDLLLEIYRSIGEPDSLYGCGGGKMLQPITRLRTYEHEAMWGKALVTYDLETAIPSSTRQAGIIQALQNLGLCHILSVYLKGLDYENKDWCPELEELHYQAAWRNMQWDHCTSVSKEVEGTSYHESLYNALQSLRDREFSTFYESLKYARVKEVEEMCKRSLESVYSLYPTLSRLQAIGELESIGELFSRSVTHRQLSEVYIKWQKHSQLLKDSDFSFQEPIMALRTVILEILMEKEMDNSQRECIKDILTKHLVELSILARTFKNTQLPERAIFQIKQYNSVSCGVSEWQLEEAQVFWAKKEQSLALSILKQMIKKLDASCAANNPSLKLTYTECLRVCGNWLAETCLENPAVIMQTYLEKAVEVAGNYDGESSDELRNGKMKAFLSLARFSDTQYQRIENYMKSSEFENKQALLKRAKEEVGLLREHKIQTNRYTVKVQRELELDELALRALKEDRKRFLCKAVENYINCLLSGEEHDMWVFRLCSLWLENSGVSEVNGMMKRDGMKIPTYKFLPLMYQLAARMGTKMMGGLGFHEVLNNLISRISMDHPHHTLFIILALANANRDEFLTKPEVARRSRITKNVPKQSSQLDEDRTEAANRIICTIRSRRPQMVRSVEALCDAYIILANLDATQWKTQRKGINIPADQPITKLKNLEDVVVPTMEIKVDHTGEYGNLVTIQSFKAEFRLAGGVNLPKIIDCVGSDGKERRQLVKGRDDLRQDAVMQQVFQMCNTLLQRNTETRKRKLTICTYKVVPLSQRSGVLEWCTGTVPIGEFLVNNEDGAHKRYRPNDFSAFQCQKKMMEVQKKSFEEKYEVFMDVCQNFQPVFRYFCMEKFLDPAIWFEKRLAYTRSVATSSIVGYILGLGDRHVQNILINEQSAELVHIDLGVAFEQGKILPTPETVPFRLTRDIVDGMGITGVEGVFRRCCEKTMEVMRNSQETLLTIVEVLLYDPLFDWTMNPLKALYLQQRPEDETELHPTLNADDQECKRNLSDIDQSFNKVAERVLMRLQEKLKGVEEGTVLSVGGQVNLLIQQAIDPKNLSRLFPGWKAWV

Structure (SMILES) | Activity (COLO 205 [1]) | Activity (COLO 205 [2]) | Percentage of cells in G2/M phase (COLO 205 [3]) [%] | Activity [4] | Activity (COLO 205 [5]) [%] | Activity (COLO 205 [6]) | Activity (COLO 205 [7]) | Activity (COLO 205 [8]) [%] | Activity (COLO 205 [9]) | GI50 (A2780) [nM] | GI50 (KB) [nM] | inhibition [10] | Activity (COLO 205 [11]) [%] | GI50 (MCF7) [nM] | Activity (COLO 205 [12]) [%] | Activity (COLO 205 [13]) | Activity (COLO 205 [14]) | Activity (COLO 205 [15]) | Activity (COLO 205 [16]) | Percentage of cells in S phase (COLO 205 [17]) [%] | also measured
COc1cc([C@@H]2c3cc4c(cc3[C@@H](O[C@@H]3O[C@@H]5CO[C@@H](C)O[C@H]5[C@H](O)[C@H]3O)[C@H]3COC(=O)[C@H]23)OCO4)cc(OC)c1O [ETOPOSIDE] | Active | Active | 74.27 | Active | 8.55 | Active | Active | 56.29 | Active | 1310 | 310 | Active | 13.28 | 2110 | 21.74 | Active | Active | Active | Active | 6.97 | inhibition [18]: Active; GI50 (A549): 3080 nM; Activity (COLO 205 [19]): Active; GI50 (ZR-75-1): 200 nM
COC(=O)c1sccc1S(=O)(=O)N[C@@H]1c2cc3c(cc2[C@@H](c2cc(OC)c(OC)c(OC)c2)[C@H]2C(=O)OC[C@@H]21)OCO3 | Active | Active | 40.57 | Active | 7.85 | Active | Active | 57.43 | Active | 50 | 40 | 60% | 15.7 | 180 | 18.8 | Active | Active | Active | Active | 8.16 | inhibition [18]: Active; GI50 (A549): 150 nM; Activity (COLO 205 [19]): Active; GI50 (ZR-75-1): 60 nM
